Experimental data published in ChEMBL document CHEMBL5724801, “EUbOPEN Chemogenomics Library - Multiplex” (2024).
Where “and” joins values, the source holds several entries; their conditions need not be identical. Equal values may be shown once.

Tested on: HEK-293T
Experiment: Multiplex assay against HEK293T
Type: toxicity, cell-based
Conditions: human
Outline: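 Live cells were stained at seeding with Hoechst33342, BioTracker Green Microtubule Cytoskeleton Dye, MitoTracker Red and Annexin V Alexa Fluor 680. Following compound addition, they were imaged on a CQ1 microscope at 37°C and 5% CO2 and gated by CellPathfinder machine learning into Hoechst high-intensity objects or normal cells, with normal cells split into healthy, pyknosed or fragmented nuclei and pyknosed cells into mitotic or apoptotic. Tubulin, mitochondrial-mass and membrane-permeability phenotypes are per cents of healthy-nucleus cells.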

[1] = 12 h, 1 µM, compound concentration 1 uM
[2] = 12 h, 10 µM, compound concentration 10 uM
[3] = 24 h, 1 µM, compound concentration 1 uM
[4] = 24 h, 10 µM, compound concentration 10 uM
[5] = 48 h, 1 µM, compound concentration 1 uM
[6] = 48 h, 10 µM, compound concentration 10 uM

With `Cc1sc2c(c1C)C(c1ccc(Cl)cc1)=N[C@@H](CC(=O)NCCCCCCCCNC(=O)COc1cccc3c1C(=O)N(C1CCC(=O)NC1=O)C3=O)c1nnc(C)n1-2` (some centres not stated) the “Population Apoptotic (%)” value [1] was 66% and 62%, the “Population Fragmented Nuclei (%)” value [1] was 5% and 6% and the “Population Healthy Nuclei (%)” value [1] was 55% and 69%. The “Population Membrane Permeable-Phenotype (%)” value [1] was 0%, the “Population Mitochondria Different-Phenotype (%)” value [1] was 73% and 91% and the “Population Mitotic Cells (%)” value [1] was 33% and 37%. For the same molecule, the “Population Normal (%)” value [1] was 90% and 69%, the “Population Pyknosed Nuclei (%)” value [1] was 39% and 24% and the “Population Tubulin-Different-Phenotype (%)” value [1] was 49% and 59%. The “Total Cell Count” value [1] was 175 and 205, the “Population Apoptotic (%)” value [2] was 60% and 53% and the “Population Fragmented Nuclei (%)” value [2] was 9% and 8%. The “Population Healthy Nuclei (%)” value [2] was 67% and 66%, the “Population Hoechst High Intensity Objects (%)” value [2] was 14% and 37% and the “Population Membrane Permeable-Phenotype (%)” value [2] was 0%. The “Population Mitochondria Different-Phenotype (%)” value [2] was 75% and 87%, the “Population Mitotic Cells (%)” value [2] was 39% and 46% and the “Population Normal (%)” value [2] was 85% and 62%. The “Population Pyknosed Nuclei (%)” value [2] was 23% and 24%, the “Population Tubulin-Different-Phenotype (%)” value [2] was 23% and 39% and the “Total Cell Count” value [2] was 363 and 315. For the same molecule, the “Population Apoptotic (%)” value [3] was 51% and 67%, the “Population Fragmented Nuclei (%)” value [3] was 7% and 6% and the “Population Healthy Nuclei (%)” value [3] was 61% and 70%. For the same molecule, the “Population Membrane Permeable-Phenotype (%)” value [3] was 0%, the “Population Mitochondria Different-Phenotype (%)” value [3] was 58% and 83% and the “Population Mitotic Cells (%)” value [3] was 48% and 32%. For the same molecule, the “Population Normal (%)” value [3] was 93% and 69%, the “Population Pyknosed Nuclei (%)” value [3] was 31% and 23% and the “Population Tubulin-Different-Phenotype (%)” value [3] was 22% and 31%. For the same molecule, the “Total Cell Count” value [3] was 261 and 231, the “Population Apoptotic (%)” value [4] was 52% and 57% and the “Population Fragmented Nuclei (%)” value [4] was 11% and 9%. The “Population Healthy Nuclei (%)” value [4] was 64% and 60%, the “Population Membrane Permeable-Phenotype (%)” value [4] was 0% and the “Population Mitochondria Different-Phenotype (%)” value [4] was 64% and 86%. The “Population Mitotic Cells (%)” value [4] was 47% and 42%, the “Population Normal (%)” value [4] was 87% and 60% and the “Population Pyknosed Nuclei (%)” value [4] was 24% and 30%. The “Population Tubulin-Different-Phenotype (%)” value [4] was 19%, the “Total Cell Count” value [4] was 397 and 346 and the “Population Apoptotic (%)” value [5] was 55% and 67%. For the same molecule, the “Population Fragmented Nuclei (%)” value [5] was 7% and 9%, the “Population Healthy Nuclei (%)” value [5] was 58% and 65% and the “Population Membrane Permeable-Phenotype (%)” value [5] was 0%. The “Population Mitochondria Different-Phenotype (%)” value [5] was 56% and 78%, the “Population Mitotic Cells (%)” value [5] was 44% and 32% and the “Population Normal (%)” value [5] was 97% and 84%. For the same molecule, the “Population Pyknosed Nuclei (%)” value [5] was 33% and 25%, the “Population Tubulin-Different-Phenotype (%)” value [5] was 30% and 42% and the “Total Cell Count” value [5] was 284 and 289. The “Population Apoptotic (%)” value [6] was 48% and 65%, the “Population Fragmented Nuclei (%)” value [6] was 9% and 15% and the “Population Healthy Nuclei (%)” value [6] was 55% and 52%. For the same molecule, the “Population Hoechst High Intensity Objects (%)” value [6] was 14% and 31%, the “Population Membrane Permeable-Phenotype (%)” value [6] was 0% and the “Population Mitochondria Different-Phenotype (%)” value [6] was 51% and 76%. The “Population Mitotic Cells (%)” value [6] was 51% and 34%, the “Population Normal (%)” value [6] was 85% and 69% and the “Population Pyknosed Nuclei (%)” value [6] was 35% and 31%. The “Population Tubulin-Different-Phenotype (%)” value [6] was 17% and 31% and the “Total Cell Count” value [6] was 403 and 300.
